Screens (PubChem BioAssay)
VIM-2 inhibitor = VIM-2 metallo-beta-lactamase inhibitors, primary screen, biochemical, epi-absorbance readout, Pseudomonas aeruginosa enzyme | inhibition, % at 5.6 µM | purified VIM-2, nitrocefin hydrolysis, epi-absorbance fluorescence | AID 1527, 2009 | actives 0.89% (n = 290,000);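 active = inhibition above the mean of all tested compounds plus 3 SD, cutoff set per screening run, cut at about 7.5% in these data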;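 also: red hydrolysis product quenches plate fluorescence so inhibitors raise well fluorescence; 0% = enzyme with DMSO and 100% = DMSO without enzyme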
IMP-1 inhibitor = IMP-1 metallo-beta-lactamase inhibitors, primary screen, biochemical, epi-absorbance readout, Pseudomonas aeruginosa enzyme | inhibition, % at 5.6 µM | actives 0.45% (n = 290,000) | metallo-beta-lactamase IMP-1 (Pseudomonas aeruginosa) | purified IMP-1, nitrocefin hydrolysis, epi-absorbance fluorescence;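 active = inhibition above the mean plus 3 SD of all compounds in the same screening run, cut at about 4.5% in these data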;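 also: 0% = IMP-1 with DMSO and 100% = DMSO wells lacking enzyme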
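Test system: recombinant IMP-1 enzyme, purified / Medium: HEPES buffer pH 7.1 with ZnSO4 and Brij 35 / Doses: single dose, 5.6 µM / Times: 25 °C, 15 min preincubation, 25 min reaction / Detection: Epi-absorbance via hydrolysed-nitrocefin quenching of white-plate fluorescence, 480/530 nm, EDTA stop / Evaluation: percent inhibition from optical density relative to buffer-blank wells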
TRPN1 ag = zebrafish TRPN1 channel agonists, primary screen, cell-based, HEK293, calcium fluorescence; actives 0.18% (n = 220,000); activation, % at 3 µM; HEK293 zebrafish TRPN1-YFP, Fluo-8 calcium fluorescence; 100% = response to 87 µM carbachol; AID 1424, 2008;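 active = activation above its plate's cutoff, the mean activation of test wells on that plate plus 3 SD, cut at about 19% in these data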;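 also: 0% = DMSO alone and 100% = 87 µM carbachol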
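Control set: carbachol 87 µM as high control, DMSO as low control; system: HEK293 stable line with zebrafish TRPN1-YFP; read-out: % activation versus carbachol response; detection: intracellular calcium fluorescence with Fluo-8; doses: single test compound dose, 3 µM nominal, 0.3% DMSO; schedule: dye 1 h 37 °C plus 30 min RT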
CRFR2-BP antag = antagonists of CRF-BP/CRF-R2 complex, primary screen, cell-based, HEK293, calcium dye fluorescence, uHTS; CRF-induced calcium fluorescence; inhibition, % at 11.8 µM; actives 0.59% (n = 350,000); AID 588475, 2011;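 active = inhibition of the ligand-induced calcium signal above about 50% at the single tested concentration, limit read from the data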
CRFBP-R2 agonist = agonists of CRF-BP/CRF-R2 complex, primary screen, cell-based, HEK293, calcium dye fluorescence, uHTS | CRF-binding protein / CRF receptor 2 complex (human) | calcium dye fluorescence (FLIPR); percent of saturating CRF peptide response | activation, % at 13.2 µM | actives 0.46% (n = 350,000) | AID 588473, 2011;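 active = activation of at least 50%, plus an integration ratio under a set limit after plate pattern correction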;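 also: plate controls were neutral control wells without compound for no effect and CRF at EC100 for full effect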
TRPML3 agonist = human TRPML3 channel agonists, primary screen, cell-based, HEK293 TRPML3-YFP, Fluo-8 calcium fluorescence, 3 µM | Mucolipin-3 (Homo sapiens), Q8TDD5 | 100% = the carbachol control signal | activation, % at 3 µM | actives 0.29% (n = 220,000) | AID 1448, 2008;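 active = activation above its plate's cutoff, the mean activation of the plate's test wells plus 3 SD, cut at about 12% in these data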;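 also: 0% = DMSO only wells and 100% = carbachol wells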
Target sequence (Q8TDD5 whole entry, looked up): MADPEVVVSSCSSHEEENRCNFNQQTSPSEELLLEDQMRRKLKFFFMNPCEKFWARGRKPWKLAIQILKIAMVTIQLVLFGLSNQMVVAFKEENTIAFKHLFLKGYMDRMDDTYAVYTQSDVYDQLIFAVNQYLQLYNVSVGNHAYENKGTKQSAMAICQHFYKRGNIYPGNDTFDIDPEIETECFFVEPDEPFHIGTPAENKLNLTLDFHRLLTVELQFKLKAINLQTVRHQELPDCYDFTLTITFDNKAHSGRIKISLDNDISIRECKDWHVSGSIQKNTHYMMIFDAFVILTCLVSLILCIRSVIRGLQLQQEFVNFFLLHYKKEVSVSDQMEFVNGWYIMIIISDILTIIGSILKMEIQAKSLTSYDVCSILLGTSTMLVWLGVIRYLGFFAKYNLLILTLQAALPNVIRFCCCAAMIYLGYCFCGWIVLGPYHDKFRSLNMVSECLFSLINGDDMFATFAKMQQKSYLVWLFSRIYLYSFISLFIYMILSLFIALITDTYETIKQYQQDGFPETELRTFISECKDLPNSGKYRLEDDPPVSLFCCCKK
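Test system: HEK293 cells stably carrying human TRPML3-YFP; Doses: single dose, 3 µM final nominal compound, 0.3% DMSO final; Schedule: dye loading 1 h 37 °C then 30 min ambient, 125 s read; Technique: Fluo-8 calcium fluorescence; Benchmarks: high control carbachol 87 µM, low control DMSO.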
* = called active by the depositor. In the library only some 2.1% were active in any assay of this set; here they are far more common.

Results for O=C(C[n+]1cc(-c2ccc(Cl)cc2)n2c1CCCCC2)c1ccccc1 ?
VIM-2 inhibitor: -3.4; IMP-1 inhibitor: -2.3; TRPN1 ag: 0.5; CRFR2-BP antag: 0.3; CRFBP-R2 agonist: 5.1; TRPML3 agonist: 1.1

How did CN1CCCc2cc3c(C(F)(F)F)cc(=O)oc3nc21 do in these assays?
VIM-2 inhibitor: 3.8; IMP-1 inhibitor: 0.8; TRPN1 ag: 1.2; CRFR2-BP antag: -92.5; CRFBP-R2 agonist: 211.6*; TRPML3 agonist: 0.7

What do the screens show for `CC#CCCCC(=O)Nc1ccccc1C(=O)O`?
VIM-2 inhibitor: 1.4; IMP-1 inhibitor: -1.3; TRPN1 ag: 2.1; CRFR2-BP antag: 63.2*; CRFBP-R2 agonist: -0.2; TRPML3 agonist: -1.0

How did O=C(Nc1ccc(Cl)cc1)C1C2CCCCC21 (centres undefined) do in these assays?
VIM-2 inhibitor: 2.3; IMP-1 inhibitor: 3.2; CRFR2-BP antag: -11.0; CRFBP-R2 agonist: -1.4

How did CC(=O)Nc1ccc2c(CSc3nncs3)cc(=O)oc2c1 do in these assays?
VIM-2 inhibitor: 2.5; IMP-1 inhibitor: 5.4*; TRPN1 ag: 0.0; CRFR2-BP antag: -1.7; CRFBP-R2 agonist: -0.8; TRPML3 agonist: 0.0

What do the screens show for `O=C1c2cccc3cccc(c23)C(=O)N1c1nccs1`?
VIM-2 inhibitor: -1.1; IMP-1 inhibitor: -2.6; TRPN1 ag: 0.6; CRFR2-BP antag: 21.4; CRFBP-R2 agonist: -2.5; TRPML3 agonist: 0.9

How did Brc1cc2c(cc1C1OCCCO1)OCO2 do in these assays?
CRFR2-BP antag: 5.7; CRFBP-R2 agonist: -1.0

Results for CC(Sc1nnnn1-c1ccccc1)C(=O)Nc1ccccc1-c1ccccc1 (centres undefined) ?
VIM-2 inhibitor: -0.2; IMP-1 inhibitor: -1.2; TRPN1 ag: -2.0; CRFR2-BP antag: 54.5*; CRFBP-R2 agonist: -0.2; TRPML3 agonist: -0.6

Results for c1csc(C2=Nn3c(nnc3-c3ccncc3)SC2)c1 ?
VIM-2 inhibitor: 0.7; IMP-1 inhibitor: -3.3; TRPN1 ag: -0.2; CRFR2-BP antag: -4.8; CRFBP-R2 agonist: -0.9; TRPML3 agonist: 0.2

Results for O=C(c1ccccc1)N(CCCl)C(=O)N(CCCl)C(=O)c1ccccc1 ?
CRFR2-BP antag: 14.7; CRFBP-R2 agonist: -2.7

Results for COc1ccc(CNC(=O)CCS(=O)(=O)c2ccc3c(c2)CC(C)N3C(=O)C2CC2)cc1 (centres undefined) ?
VIM-2 inhibitor: -1.3; IMP-1 inhibitor: -3.1; CRFR2-BP antag: -7.5; CRFBP-R2 agonist: -0.6

How did O=C(CCCn1c(=O)c2cccn2c2cccnc21)N1CCN(c2ccccc2F)CC1 do in these assays?
VIM-2 inhibitor: 1.2; IMP-1 inhibitor: -1.2; CRFR2-BP antag: 10.1; CRFBP-R2 agonist: -1.9

What do the screens show for `CCOc1ccc(S(=O)(=O)NCCC(=O)OCC(=O)c2ccc(NC(C)=O)cc2)cc1`?
CRFR2-BP antag: -8.3; CRFBP-R2 agonist: -0.3

Results for CC(=O)c1ccccc1NC(=O)Cn1c(=O)cnc2ccccc21 ?
VIM-2 inhibitor: 0.7; IMP-1 inhibitor: -1.4; TRPN1 ag: -1.5; CRFR2-BP antag: 72.2*; CRFBP-R2 agonist: 0.7; TRPML3 agonist: 0.2

Results for CCC(=O)OCCNc1cc(SCCC(=O)OC)c2nonc2c1[N+](=O)[O-] ?
VIM-2 inhibitor: -1.4; IMP-1 inhibitor: -4.5; TRPN1 ag: 2.0; CRFR2-BP antag: 10.9; CRFBP-R2 agonist: -0.7; TRPML3 agonist: -0.5

Results for O=C(O)CSCC(=O)N(c1ccccc1)c1ccccc1 ?
VIM-2 inhibitor: -2.1; IMP-1 inhibitor: -2.6; CRFR2-BP antag: -2.2; CRFBP-R2 agonist: 0.5

Results for N#CC1(C#N)CC(C=O)=C(N)C1(C#N)CC(=O)c1ccc(F)cc1 (centres undefined) ?
VIM-2 inhibitor: -1.1; IMP-1 inhibitor: 7.5*; TRPN1 ag: 3.1; CRFR2-BP antag: -4.6; CRFBP-R2 agonist: 31.0; TRPML3 agonist: 2.9

Results for Cc1ccccc1-c1ccc2c(c1)O[C@H](CN(C)C(=O)C1CC1)[C@@H](C)CN([C@@H](C)CO)S2(=O)=O ?
CRFR2-BP antag: 2.0; CRFBP-R2 agonist: -1.2

Results for O=C(CC1(O)C(=O)N(Cc2cccc3ccccc23)c2ccccc21)c1cccnc1 (centres undefined) ?
VIM-2 inhibitor: -2.5; IMP-1 inhibitor: -2.6; TRPN1 ag: -0.1; CRFR2-BP antag: -34.1; CRFBP-R2 agonist: 0.4; TRPML3 agonist: 0.2

Results for O=Cc1cn(-c2ccccc2)nc1-c1ccc2c(c1)OCCO2 ?
VIM-2 inhibitor: -0.6; IMP-1 inhibitor: -1.3; TRPN1 ag: -0.7; CRFR2-BP antag: 61.1*; CRFBP-R2 agonist: 5.3; TRPML3 agonist: 0.1

Results for Cc1ccccc1-n1c(O)c(/C=C/C=Nc2ccccc2)c(=O)[nH]c1=O ?
VIM-2 inhibitor: 2.2; IMP-1 inhibitor: 2.3; TRPN1 ag: 13.3; CRFR2-BP antag: -85.7; CRFBP-R2 agonist: 81.4*; TRPML3 agonist: 9.3

What do the screens show for `COc1cc(C2C(C(=O)c3ccco3)=C(O)C(=O)N2c2cc(C)on2)cc(Br)c1O` (centres undefined)?
VIM-2 inhibitor: -4.4; IMP-1 inhibitor: -2.8; TRPN1 ag: 2.1; CRFR2-BP antag: 79.6*; CRFBP-R2 agonist: 0.9; TRPML3 agonist: 2.2

What do the screens show for `COC(=O)COc1ccc2oc(=O)cc(-c3cc4cccc(OC)c4o3)c2c1`?
VIM-2 inhibitor: -2.0; IMP-1 inhibitor: 9.7*; CRFR2-BP antag: 14.1; CRFBP-R2 agonist: -0.9

How did C[n+]1ccccc1/C=C/c1cc(Br)ccc1O do in these assays?
VIM-2 inhibitor: -1.2; IMP-1 inhibitor: 15.8*; CRFR2-BP antag: -31.6; CRFBP-R2 agonist: 3.0

What do the screens show for `CC1CC(C)CN(C(=O)CSc2nc(Cc3cccs3)nc3ccccc23)C1` (centres undefined)?
VIM-2 inhibitor: -2.2; IMP-1 inhibitor: -3.1; TRPN1 ag: -1.6; CRFR2-BP antag: 153.5*; CRFBP-R2 agonist: -0.6; TRPML3 agonist: -0.1

How did Cc1ccc(S(=O)(=O)N2CCOC2CNC(=O)C(=O)NCCCN2CCOCC2)cc1 (centres undefined) do in these assays?
VIM-2 inhibitor: -2.1; IMP-1 inhibitor: -2.0; CRFR2-BP antag: 0.5; CRFBP-R2 agonist: -1.0

How did CCCC(=O)NC(=S)Nc1ccc(S(=O)(=O)Nc2ccc(OCC)cc2)cc1 do in these assays?
VIM-2 inhibitor: -2.2; IMP-1 inhibitor: 0.5; TRPN1 ag: 9.6; CRFR2-BP antag: -108.9; CRFBP-R2 agonist: 54.7*; TRPML3 agonist: 4.5

What do the screens show for `COc1ccc(C2C(C(=O)c3ccco3)=C(O)C(=O)N2c2nnc(C)s2)cc1` (centres undefined)?
VIM-2 inhibitor: 5.5; IMP-1 inhibitor: 3.6; TRPN1 ag: 2.9; CRFR2-BP antag: 13.7; CRFBP-R2 agonist: 5.4; TRPML3 agonist: 1.2
